In article PMC9891257 (RNA, 2023):
Where “and” joins values, the source holds several entries; their conditions need not be identical. Identical values can stand only once.

Experiments:
hNudt16 = hNudt16 (Homo sapiens, UniProt Q96DE0); assay: 5′ cap hydrolysis of analog-capped RNA25 with hNudt16; format: biochemical; conditions: 30 min reaction with hNudt16; for % of hydrolysis SP6 product: RNA made with SP6 polymerase; for % of hydrolysis T7 product: RNA made with T7 polymerase
In short: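 Substrate: 50 ng 25-nt cap-analog RNA with trimmed 3′ ends. Digested with 2.5 µM hNudt16 in 40 mM Tris pH 7.9, 100 mM NaCl, 6 mM MgCl2, 2 mM DTT for 30 min at 37°C. Stopped with formamide loading dye, 5 min at 75°C. Run on 15% polyacrylamide/7 M urea, SYBR Gold stain. Hydrolysis = densitometric % loss of capped band; mean ± SD, three experiments. Orientation inferred from hydrolysis pattern.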

SP6 RNA polymerase = molecular target: T1, SP6 RNA polymerase (Enterobacteria phage SP6, UniProt P06221); assay: Efficiency of cap analog incorporation into short RNA25 in IVT; format: biochemical; conditions: RNA25nt, densitometry
T1 sequence (P06221 1-874): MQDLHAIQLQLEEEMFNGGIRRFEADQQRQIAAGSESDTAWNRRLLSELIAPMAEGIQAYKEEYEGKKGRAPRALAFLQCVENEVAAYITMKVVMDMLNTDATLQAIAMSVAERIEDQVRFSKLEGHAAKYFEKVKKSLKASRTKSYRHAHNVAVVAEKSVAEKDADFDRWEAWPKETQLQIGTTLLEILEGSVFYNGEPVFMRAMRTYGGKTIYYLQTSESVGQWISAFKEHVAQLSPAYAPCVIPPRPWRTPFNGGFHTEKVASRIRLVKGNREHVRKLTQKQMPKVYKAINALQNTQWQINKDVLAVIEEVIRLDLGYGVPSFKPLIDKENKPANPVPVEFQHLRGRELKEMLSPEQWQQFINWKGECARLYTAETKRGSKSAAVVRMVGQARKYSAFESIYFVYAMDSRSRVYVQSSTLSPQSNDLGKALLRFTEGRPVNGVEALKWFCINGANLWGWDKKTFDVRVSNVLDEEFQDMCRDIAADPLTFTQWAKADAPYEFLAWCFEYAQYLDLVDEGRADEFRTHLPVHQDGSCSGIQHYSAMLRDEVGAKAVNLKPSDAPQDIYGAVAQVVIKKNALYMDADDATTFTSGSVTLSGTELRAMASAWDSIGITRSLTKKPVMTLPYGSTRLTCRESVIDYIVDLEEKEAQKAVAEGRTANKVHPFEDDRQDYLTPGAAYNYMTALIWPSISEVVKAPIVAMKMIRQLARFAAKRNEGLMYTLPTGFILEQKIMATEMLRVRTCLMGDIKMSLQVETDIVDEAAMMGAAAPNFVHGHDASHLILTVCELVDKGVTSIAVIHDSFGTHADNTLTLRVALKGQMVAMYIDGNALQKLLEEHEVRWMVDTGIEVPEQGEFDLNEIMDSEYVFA
In short: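 DNase I digestion. 3′ ends trimmed with DNAzyme (30 pmol per 400 ng RNA, 50 mM Tris pH 7.4, 50 mM MgCl2, 1 h, 37°C), giving 25-nt RNA. Capped versus uncapped pppRNA bands quantified densitometrically.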

murine eIF4E = murine eIF4E (Mus musculus, UniProt P63073); assay: Thermal stability of eIF4E by DSF in the presence of cap analogs; format: binding; conditions: for Tm (at 100 μM of ligand): murine eIF4E, 100 μM ligand, apo form 38.42; for ΔTm (at 100 μM of ligand): in relation to eIF4E in apo form
Chain of murine eIF4E (P63073 28-217): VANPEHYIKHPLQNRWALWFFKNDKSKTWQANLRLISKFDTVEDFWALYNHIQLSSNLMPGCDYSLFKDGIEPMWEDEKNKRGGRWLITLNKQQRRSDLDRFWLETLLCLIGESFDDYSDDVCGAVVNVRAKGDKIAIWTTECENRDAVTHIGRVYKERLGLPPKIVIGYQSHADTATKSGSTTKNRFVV
In short: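 Murine eIF4E (aa 28–217), 4 μM final, with 5× SYPRO Orange in HEPES/KOH pH 7.2, 100 mM KCl, 0.5 mM EDTA, 1 mM DTT. Test compound at 100 μM final (single point) or 1–100 μM series. Heated 22–95°C at 0.5°C/30 sec, fluorescence read each step. Normalized signal fitted to a two-state denaturation model for Tm. ΔTm is relative to apo eIF4E. Apparent Kd is from ΔTm change with rising ligand concentration.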

[1] = tested on: Rabbit reticulocyte lysate; assay: Translation of luciferase mRNA capped with cap analogs in RRL system; format: biochemical; conditions: for Relative cap-dependent translation efficiency / Relative translation efficiency: Rabbit reticulocyte lysate; for Relative cap-dependent translation efficiency: relative to m^7GpppG; for Relative translation efficiency: relative to m^7GpppG-capped transcript
In short: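 Firefly luciferase mRNA made by SP6 transcription of PCR template, 1 h at 37°C, with 0.5 mM ATP/CTP/UTP, 0.1 mM GTP, 0.5 mM cap analog (cap:GTP 5:1). Then DNase I treatment. Translated in 40% Flexi rabbit reticulocyte lysate with 0.01 mM amino acids, 0.9 mM Mg acetate, 190 mM K acetate. Lysate preincubated 60 min at 30°C, then 60 min with mRNA. Luciferase luminescence expressed relative to m7GpppG-capped mRNA.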

[2] = tested on: cap-dependent translation; conditions: translation inhibition; ref Wojcik et al. 2021; cited from earlier work
[3] = molecular target: cap-dependent translation in RRL system; format: biochemical, rabbit; conditions: inhibition of ARCA-mRNA luciferase translation in RRL system; mean ± SD
In short: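 Flexi rabbit reticulocyte lysate preincubated 60 min at 30°C under cap-dependent conditions. Then m2^7,3′O GpppG-capped firefly luciferase mRNA was added together with increasing concentrations of cap analog, and incubated a further 60 min at 30°C. Luminescence read immediately. IC50 by nonlinear regression; mean ± SD of ≥3 independent replicates. Ratio expresses IC50 relative to m7GpppG control.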

Chain of hNudt16 (Q96DE0 whole entry): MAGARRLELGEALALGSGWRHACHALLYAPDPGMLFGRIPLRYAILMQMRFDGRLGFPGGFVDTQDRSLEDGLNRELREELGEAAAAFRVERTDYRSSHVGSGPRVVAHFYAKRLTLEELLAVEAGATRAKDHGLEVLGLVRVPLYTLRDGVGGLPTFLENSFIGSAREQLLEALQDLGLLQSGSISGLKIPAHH

SMILES	% of hydrolysis SP6 product (hNudt16)	% of hydrolysis T7 product (hNudt16)	capped fraction (capping efficiency) (SP6 RNA polymerase)	Tm (at 100 μM of ligand) (murine eIF4E)	translation level in comparison to m^7GpppG-capped transcript ([1]; RRL)	Relative cap-dependent translation efficiency [1]	Relative translation efficiency [1]	IC50 [2]	IC50 [3]	ΔTm (at 100 μM of ligand) (murine eIF4E)	ΔTm (at 100 μM of ligand) (murine eIF4E; listed as m2^7,3'OGpppG)	Relative translation efficiency ([1]; listed as m2^7,3'-OGpppG)
Nc1nc2c(ncn2[C@@H]2O[C@H](COP(=O)(O)OP(=O)(O)OP(=O)(O)OC[C@H]3O[C@@H](n4cnc5c(=O)[nH]c(N)nc54)[C@H](O)[C@@H]3O)[C@@H](O)[C@H]2O)c(=O)[nH]1 [GpppG]	86.2 ± 3.9% and 86.18%	82.06%	85.3 ± 0.8%	–	–	–	–	–	–	–	–	–
Nc1nc2c(ncn2[C@@H]2O[C@H](COP(=O)(O)OP(=O)(O)OP(=O)(O)OC[C@H]3O[C@@H](n4cnc5c(N)ncnc54)[C@H](O)[C@@H]3O)[C@@H](O)[C@H]2O)c(=O)[nH]1 [ApppG]	–	–	–	38.62 °C	~10%	0	0.09 ± 0.06	–	–	–	–	–
Cn1c[n+]([C@@H]2O[C@H](COP(=O)(O)OP(=O)([O-])OP(=O)(O)OC[C@H]3O[C@@H](n4cnc5c(=O)[nH]c(N)nc54)[C@H](O)[C@@H]3O)[C@@H](O)[C@H]2O)c2nc(N)[nH]c(=O)c21 [m^7GpppG]	45.74%	32.24%	74.3 ± 3.5%	48.10 °C	–	1	1	11.4 ± 2.4 µM	8.94 ± 0.86 µM	–	–	–
CO[C@H]1[C@@H](O)[C@H]([n+]2cn(C)c3c(=O)[nH]c(N)nc32)O[C@@H]1COP(=O)([O-])OP(=O)(O)OP(=O)(O)OC[C@H]1O[C@@H](n2cnc3c(=O)[nH]c(N)nc32)[C@H](O)[C@@H]1O [m2^7,3′OGpppG]	8.7 ± 2.0%	4.81%	65.8 ± 2.4%	47.53 °C	–	1.53 ± 0.20	1.47	–	–	around 10 °C	9.11 °C	1.47 ± 0.17
